In ChEMBL document CHEMBL1124135, “Substituted 2-[(2-benzimidazolylsulfinyl)methyl]anilines as potential inhibitors of H+/K+ ATPase” (J Med Chem, 1988):

Experiments:
[1] = biological target: Potassium-transporting ATPase (Canis familiaris); assay: In vitro inhibitory activity against H+/K+ ATPase prepared from canine fundic mucosa
Canis familiaris [2] = assay: Inhibitory activity when administered intravenously in histamine-stimulated gastric fistula dog at 3 mg/kg, id; type: functional; conditions: Canis lupus familiaris, Stomach, in the assay text read “in” for “when administered intravenously in”
Outline: (§1)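 Conscious gastric-fistula dogs fasted 18 h, given 3 mg/kg after a 30-min basal period. Histamine infused at 15 μg/kg per h, with gastric juice collected every 30 min for 4 h. Total acidity found by titration with 0.1 N NaOH to pH 7.0.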

Canis familiaris [3] = assay: Inhibitory activity when administered […] in histamine-stimulated gastric fistula dog at 3 mg/kg, id; Lethal at 10 mg/kg, id; type: functional, organism-based; conditions: Canis lupus familiaris, Stomach
Outline: as §1

Structure (SMILES)	IC50 [1] [µM]	inhibition in vivo at 3 mg/kg (Canis familiaris [2]) [%]	inhibition (Canis familiaris [3])
Cc1ccc(C)c(C[S+]([O-])c2nc3cc(C(F)(F)F)ccc3[nH]2)c1N (stereo not given)	1.5	–	–
Cc1ccc(N)c(C[S+]([O-])c2nc3ccccc3[nH]2)c1 (stereo not given)	2.1	67	–
CCc1ccc(N)c(C[S+]([O-])c2nc3ccccc3[nH]2)c1 (stereo not given)	2	62	–
COc1cccc(C[S+]([O-])c2nc3ccccc3[nH]2)c1N (stereo not given)	9.3	68	–
COc1ccc2[nH]c([S+]([O-])Cc3ccccc3N)nc2c1 (stereo not given)	11	78	–
COc1ccc2[nH]c([S+]([O-])Cc3cccc(C)c3N)nc2c1 (stereo not given)	5.4	72	–
COc1cc(Cl)c(C)c(C[S+]([O-])c2nc3ccccc3[nH]2)c1N (stereo not given)	2.7	–	–
COc1ccc2[nH]c([S+]([O-])Cc3c(N)cc(C)c(OC)c3C)nc2c1 (stereo not given)	2.1	31	–
COc1ccc(N)c(C[S+]([O-])c2nc3ccccc3[nH]2)c1 (stereo not given)	1.6	–	–
Nc1cc(Cl)ccc1C[S+]([O-])c1nc2ccccc2[nH]1 (stereo not given)	24	13	–
Cc1cccc2[nH]c([S+]([O-])Cc3ccccc3N)nc12 (stereo not given)	7.4	60	–
CCOC(=O)c1ccc(N)c(C[S+]([O-])c2nc3ccccc3[nH]2)c1 (stereo not given)	> 100	7	–
CCc1cccc(C[S+]([O-])c2nc3ccccc3[nH]2)c1N (stereo not given)	3.9	21	–
Cc1ccc(C)c(C[S+]([O-])c2nc3ccccc3[nH]2)c1N (stereo not given)	0.8	–	–
Cc1c(Cl)ccc(C[S+]([O-])c2nc3ccccc3[nH]2)c1N (stereo not given)	6.4	–	–
Cc1ccc(C[S+]([O-])c2nc3ccccc3[nH]2)c(N)c1C (stereo not given)	0.6	79	–
Cc1cc(Cl)cc(C[S+]([O-])c2nc3ccccc3[nH]2)c1N (stereo not given)	60	–	–
Nc1ccccc1C[S+]([O-])c1nc2cc(Cl)ccc2[nH]1 (stereo not given)	12	–	–
Cc1cc2nc([S+]([O-])Cc3ccccc3N)[nH]c2cc1C (stereo not given)	13.5	44	–
Nc1ccccc1C[S+]([O-])c1nc2ccccc2[nH]1 (stereo not given)	4.3	53	–
Cc1ccc2[nH]c([S+]([O-])Cc3ccccc3N)nc2c1 (stereo not given)	7.9	–	–
CNc1ccccc1C[S+]([O-])c1nc2ccccc2[nH]1 (stereo not given)	0.6	21	–

Structure (SMILES)	IC50 [1] [µM]	inhibition in vivo at 3 mg/kg (Canis familiaris [2]) [%]	inhibition (Canis familiaris [3])
[O-][S+](Cc1ccccn1)c1nc2ccccc2[nH]1 (stereo not given) [TIMOPRAZOLE]	–	68	–
CN(C)c1ccccc1C[S+]([O-])c1nc2ccccc2[nH]1 (stereo not given)	0.7	14	–
COc1cc2nc([S+]([O-])Cc3ccccc3N)[nH]c2cc1OC (stereo not given)	120	–	–
CCOc1ccc2[nH]c([S+]([O-])Cc3cc(C)ccc3N)nc2c1 (stereo not given)	5.3	–	–
COc1ccc2[nH]c([S+]([O-])Cc3cc(C)ccc3N)nc2c1 (stereo not given)	4.2	80	–
CC(=O)Nc1ccccc1C[S+]([O-])c1nc2ccccc2[nH]1 (stereo not given)	> 100	37	–
Nc1ccccc1C[S+]([O-])c1nc2cc(C(F)(F)F)ccc2[nH]1 (stereo not given)	4.4	37	–
COC(=O)c1cccc(C[S+]([O-])c2nc3ccccc3[nH]2)c1N (stereo not given)	> 100	28	–
Cc1cc(N)c(C[S+]([O-])c2nc3ccccc3[nH]2)c(C)c1C (stereo not given)	10	–	–
CCOc1ccc2[nH]c([S+]([O-])Cc3ccccc3N)nc2c1 (stereo not given)	24	–	–
Cc1ccc2nc([S+]([O-])Cc3ccc(C)c(C)c3N)[nH]c2c1 (stereo not given)	0.7	–	–
Cc1cccc(C[S+]([O-])c2nc3ccccc3[nH]2)c1N (stereo not given)	3.2	44	–
Nc1ccc(F)cc1C[S+]([O-])c1nc2ccccc2[nH]1 (stereo not given)	25	–	–
CCOC(=O)c1ccc(N)c(C[S+]([O-])c2nc3ccc(OC)cc3[nH]2)c1 (stereo not given)	> 100	–	–
Cc1cccc(N)c1C[S+]([O-])c1nc2ccccc2[nH]1 (stereo not given)	0.7	44	–
COc1c(C)cc(N)c(C[S+]([O-])c2nc3ccccc3[nH]2)c1C (stereo not given)	0.2	53	–
CCCCc1ccc(N)c(C[S+]([O-])c2nc3ccccc3[nH]2)c1 (stereo not given)	2.6	19	–
COc1ccc2[nH]c([S+]([O-])Cc3ncc(C)c(OC)c3C)nc2c1 (stereo not given) [OMEPRAZOLE]	–	97	–
COc1cccc(C[S+]([O-])c2nc3cc(C(F)(F)F)ccc3[nH]2)c1N (stereo not given)	8.5	–	–
Nc1ccc(Cl)cc1C[S+]([O-])c1nc2ccccc2[nH]1 (stereo not given)	> 100	24	–
Nc1ccc(C(F)(F)F)cc1C[S+]([O-])c1nc2ccccc2[nH]1 (stereo not given)	> 100	16	–
Cc1cc(C)c(N)c(C[S+]([O-])c2nc3ccccc3[nH]2)c1 (stereo not given)	0.8	–	Lethal at 10mg/kg,id
